Test results as given in ChEMBL document CHEMBL3351741, “Fused heterocycles bearing bridgehead nitrogen as potent HIV-1 NNRTIs. Part 2: discovery of novel [1,2,4]Triazolo[1,5-a]pyrimidines using a structure-guided core-refining approach” (Eur J Med Chem, 2014).

How the values were obtained:
[1] = tested on: Human immunodeficiency virus 1; assay: Antiviral activity against HIV-1 harboring wild-type reverse transcriptase; type: functional, organism-based
[2] = tested on: Human immunodeficiency virus 1; assay: Antiviral activity against HIV-1 harboring RT Y188L mutant; type: functional, organism-based
[3] = tested on: Human immunodeficiency virus 1; assay: Antiviral activity against HIV-1 harboring RT K103N/Y181C double mutant; type: functional, organism-based
[4] = tested on: Human immunodeficiency virus 1; assay: Antiviral activity against HIV-1 harboring RT Y181C mutant; type: functional, organism-based
[5] = tested on: Human immunodeficiency virus 2; assay: Antiviral activity against HIV-2 ROD infected in human MT4 cells assessed as protection from viral cytopathicity after 5 days by MTT assay; type: functional, organism-based; conditions: Human immunodeficiency virus 2, ISOLATE ROD, MT4, 120 h
Procedure, shortened: (§1)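 MT-4 cells (6 × 10⁵ cells/ml) infected with HIV-1 IIIB or HIV-2 ROD stock at 100-300 CCID₅₀; compounds added as 10× stocks. After 5 days, viability read by MTT reduction at 540 and 690 nm, using median OD of two or three wells. EC₅₀ is the concentration giving 50% protection from viral cytopathicity.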

[6] = tested on: Human immunodeficiency virus 1; assay: Antiviral activity against HIV-1 3B infected in human MT4 cells assessed as protection from viral cytopathicity after 5 days by MTT assay; type: functional, organism-based; conditions: Human immunodeficiency virus 1, 3B, MT4, 120 h; procedure, shortened: as §1
[7] = Selectivity index, ratio of CC50 for mock-infected human MT4 cells to EC50 for HIV-2 ROD infected in human MT4 cells; type: toxicity, cell-based; conditions: mock-infected and infected with HIV-2 ROD, read-out: Ratio CC50/EC50
Procedure, shortened: (§2)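 MT-4 cells resuspended at 6 × 10⁵ cells/ml, infected with HIV-1 IIIB, RES056 or HIV-2 ROD at 100-300 CCID50, or mock-infected; test compounds added from 10× stocks. After 5 days, viability read by MTT at 540 and 690 nm, median OD of two or three wells. EC50 = 50% protection from cytopathicity; CC50 = 50% viability loss in mock-infected cells; SI = CC50/EC50.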

[8] = Cytotoxicity against mock-infected human MT4 cells after 5 days by MTT assay; type: cell-based
Procedure, shortened: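 Mock-infected MT-4 cells (6 × 10⁵ cells/ml) received culture medium in place of virus and were exposed to compounds added as 10× stocks. After 5 days, viability was read by MTT at 540 and 690 nm, using median OD of two or three wells. CC₅₀ is the concentration cutting viability by 50%. '>' marks the highest concentration tested without cytotoxicity.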

[9] = tested on: Human immunodeficiency virus 1; assay: Antiviral activity against HIV-1 RES056 harboring RT K103N/Y181C double mutant infected in human MT4 cells assessed as protection from viral cytopathicity after 5 days by MTT assay; type: functional, organism-based; conditions: Human immunodeficiency virus 1, RES056, MT4, 120 h; procedure, shortened: as §2
[10] = Selectivity index, ratio of CC50 for mock-infected human MT4 cells to EC50 for HIV-1 3B infected in human MT4 cells; type: toxicity, cell-based; conditions: mock-infected and infected with HIV-1 3B, read-out: Ratio CC50/EC50; procedure, shortened: as §2
[11] = Selectivity index, ratio of CC50 for mock-infected human MT4 cells to EC50 for HIV-1 RES056 harboring RT K103N/Y181C double mutant infected in human MT4 cells; type: toxicity, cell-based; conditions: read-out: Ratio CC50/EC50; procedure, shortened: as §2
[12] = target: Human immunodeficiency virus type 1 reverse transcriptase (Human immunodeficiency virus 1, UniProt Q72547); assay: Inhibition of purified recombinant HIV-1 reverse transcriptase after 1 hr using biotin-labeled dUTP by digoxigenin-peroxidase assay
Procedure, shortened: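 Kit-based colorimetric ELISA with recombinant wild-type HIV-1 RT, poly(A)·oligo(dT)15 template/primer, dNTPs including digoxigenin- and biotin-labeled dUTP, in lysis buffer ± inhibitor, incubated 1 h at 37 °C. Product captured on streptavidin, detected with anti-DIG-peroxidase and ABTS, absorbance at 405 nm. Several concentrations tested; % inhibition taken relative to the no-inhibitor sample.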

| Structure (SMILES) | EC50 [1] [µM] | EC50 [2] [µM] | EC50 [3] [µM] | EC50 [4] [µM] | EC50 [5] [µM] | EC50 [6] [µM] | selectivity ratio [7] | CC50 at 120 h [8] [µM] | EC50 [9] [µM] | selectivity ratio [10] | selectivity ratio [11] | IC50 [12] [µM] |
| --- | --- | --- | --- | --- | --- | --- | --- | --- | --- | --- | --- | --- |
| Cc1cc(C#N)cc(C)c1Oc1nc(Nc2ccc(C#N)cc2)nc2[nH]ccc12 | 0.00016 | 0.004 | 0.0078 | 0.0045 |  |  |  |  |  |  |  |  |
| Cc1cc(C#N)cc(C)c1Oc1nc(Nc2ccc(C#N)cc2)nc2cc[nH]c12 | 0.00025 | 0.0011 | 0.0038 | 0.0014 |  |  |  |  |  |  |  |  |
| Cc1cccc(C)c1Oc1cc(Nc2ccc(C#N)cc2)n2ncnc2n1 |  |  |  |  | > 253 | 1.5 | < 1 | 253 | > 253 | 170 | < 1 |  |
| Cc1cc(C)c(Oc2cc(Nc3ccc(C#N)cc3)n3ncnc3n2)c(C)c1 |  |  |  |  | > 106 | 0.07 | < 1 | 106 | ≥ 50 | 1450 | ≤ 2 |  |
| Cc1cc(Br)cc(C)c1Oc1cc(Nc2ccc(C#N)cc2)n2ncnc2n1 |  |  |  |  | > 128 | 0.3 | < 1 | 128 | > 128 | 427 | < 1 |  |
| N#Cc1ccc(Nc2cc(Oc3c(Cl)cc(Cl)cc3Cl)nc3ncnn23)cc1 |  |  |  |  | > 32 | 0.3 | < 1 | 32 | > 32 | 109 | < 1 |  |
| N#Cc1ccc(Nc2cc(Oc3c(F)cc(F)cc3F)nc3ncnn23)cc1 |  |  |  |  | > 174 | > 174 | < 1 | 174 | > 174 | < 1 | < 1 |  |
| Cc1cccc(C)c1Oc1cc(Nc2ccc(C#N)cc2)nc2ncnn12 |  |  |  |  | > 233 | 1.3 | < 1 | 233 | > 233 | 182 | < 1 |  |
| N#Cc1ccc(Nc2cc(Oc3c(Cl)cccc3Cl)n3ncnc3n2)cc1 |  |  |  |  | > 150 | 3.4 | < 1 | 150 | > 150 | 44 | < 1 |  |
| Cc1cc(C)c(Oc2cc(Nc3ccc(C#N)cc3)nc3ncnn23)c(C)c1 |  |  |  |  | > 164 | 0.05 | < 1 | 164 | > 164 | 3200 | < 1 |  |
| Cc1cc(C)c(Oc2cc(Nc3ccc([N+](=O)[O-])cc3)nc3ncnn23)c(C)c1 |  |  |  |  | > 33 | 0.6 | < 1 | 33 | > 33 | 57 | < 1 |  |
| Cc1cc(C)c(Oc2cc(Nc3ccc(Cl)cc3)nc3ncnn23)c(C)c1 |  |  |  |  | > 46 | 0.05 | < 1 | 46 | > 46 | 864 | < 1 |  |
| Cc1ccc(Nc2cc(Oc3c(C)cc(C)cc3C)n3ncnc3n2)cc1 |  |  |  |  | > 47 | 0.07 | < 1 | 47 | > 47 | 649 | < 1 |  |
| COc1ccc(Nc2cc(Oc3c(C)cc(C)cc3C)n3ncnc3n2)cc1 |  |  |  |  | > 37 | 0.2 | < 1 | 37 | > 37 | 165 | < 1 |  |
| Cc1cc(Br)cc(C)c1Oc1cc(Nc2ccc(C#N)cc2)nc2ncnn12 |  |  |  |  | > 136 | 0.23 | < 1 | 136 | > 136 | 579 | < 1 |  |
| Cc1cc(C#N)cc(C)c1Oc1cc(Nc2ccc(C#N)cc2)nc2ncnn12 |  |  |  |  | > 224 | 1.2 | < 1 | 224 | > 224 | 182 | < 1 | 0.39 |
| Cc1cc(Cl)cc(C)c1Oc1cc(Nc2ccc(C#N)cc2)nc2ncnn12 |  |  |  |  | > 104 | 0.4 | < 1 | 104 | > 104 | 256 | < 1 |  |
| N#Cc1ccc(Nc2cc(Oc3c(Cl)cc(Cl)cc3Cl)n3ncnc3n2)cc1 |  |  |  |  | > 29 | 0.6 | < 1 | 29 | > 29 | 47 | < 1 |  |
| N#Cc1ccc(Nc2cc(Oc3c(Br)cc(Br)cc3Br)n3ncnc3n2)cc1 |  |  |  |  | > 47 | 0.3 | < 1 | 47 | > 47 | 142 | < 1 |  |
| Cc1cc(Br)c(Oc2cc(Nc3ccc(C#N)cc3)nc3ncnn23)c(Br)c1 |  |  |  |  | > 192 | 0.05 | < 1 | 192 | > 192 | 3620 | < 1 |  |
| Cc1cc(C)c(Nc2cc(Nc3ccc(C#N)cc3)nc3ncnn23)c(C)c1 |  |  |  |  | > 190 | 0.02 | < 1 | 190 | 7.6 | 8990 | 25 |  |
| Cc1cccc(C)c1Nc1cc(Nc2ccc(C#N)cc2)nc2ncnn12 |  |  |  |  | > 272 | 2.1 | < 1 | 272 | > 272 | 127 | < 1 |  |
| CC(C)Nc1cccnc1N1CCN(C(=O)c2cc3cc(NS(C)(=O)=O)ccc3[nH]2)CC1 [DELAVIRDINE] |  |  |  |  |  | 0.07 |  | > 36 | > 36 | > 494 | 1 |  |
| Cc1ccnc2c1NC(=O)c1cccnc1N2C1CC1 [NEVIRAPINE] |  |  |  |  |  | 0.15 |  | > 15 | 2.9 | > 14 | > 5 |  |
